From ChEMBL document CHEMBL1157779, “Merging the structural motifs of functionalized amino acids and alpha-aminoamides: compounds with significant anticonvulsant activities” (J Med Chem, 2010) come the findings set out here.

Data set [1] has as its system Rattus norvegicus. Nature of the data set: Anticonvulsant activity in po dosed Sprague-Dawley albino rat assessed as inhibition of maximal electroshock-induced seizures after 1 hr. The data set is classed as functional. The gist of the method: (§1)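 Male albino Sprague-Dawley rats dosed orally; maximal electroshock seizures, protection scored as blockade of hind limb extension, tested at set times after dosing; ED50 in mg/kg from quantitative evaluation for active compounds.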
In general terms: Protection in the maximal electroshock model is a classic sign of anticonvulsant action.

Data set [2] is described as follows: (§2) Toxicity in ip dosed albino mouse after 0.5 hrs by rotarod test. Format: organism-based. Particulars: albino, in vivo.
Data set [3] is filed under the species Rattus norvegicus. Put plainly: Protective index, ratio of TD50 for Sprague-Dawley albino rat to anticonvulsant ED50 for Sprague-Dawley albino rat. Format: functional. The method, boiled down: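 Rat, oral: behavioral-toxicity TD50 divided by MES ED50, both in mg/kg.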
Data set [4] has as its system Mus musculus. Put plainly: Anticonvulsant activity in ip dosed albino mouse assessed as inhibition of maximal electroshock-induced seizures after 0.5 hrs. Format: functional.
Data set [5] deals with Rattus norvegicus. Nature of the data set: Behavioral toxicity in po dosed Sprague-Dawley albino rat. Format: organism-based. The following applies: in vivo.
The subject of data set [6] is Mus musculus. Nature of the data set: Anticonvulsant activity in ip dosed albino mouse assessed as protection against 6 Hz electric shock-induced seizures after […]. Format: functional.
Data set [7] concerns Mus musculus. Nature of the data set: Anticonvulsant activity in albino mouse assessed as protection against subcutaneous metrazole-induced seizures up to 300 mg/kg, ip after 4 hrs. Format: functional, organism-based. The arrangement: dose 300 mg/kg. The method, boiled down:
(§3)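 Male albino Carworth Farms No. 1 mice dosed ip under NIH Anticonvulsant Screening Program; subcutaneous Metrazol seizure challenge at 0.5 and 4 h after doses up to 300 mg/kg.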

The subject of data set [8] is Mus musculus. Put plainly: Anticonvulsant activity in ip dosed albino mouse assessed as inhibition of maximal electroshock-induced seizures after […]. Format: functional.
Data set [9] deals with Mus musculus. Nature of the data set: Anticonvulsant activity in albino mouse assessed as protection against subcutaneous metrazole-induced seizures up to 300 mg/kg, ip after 0.5 hrs. Format: functional, organism-based. The arrangement: dose 300 mg/kg. The gist of the method:
as §3

The test system of data set [10] is Rattus norvegicus. Nature of the data set: Anticonvulsant activity in po dosed Sprague-Dawley albino rat assessed as inhibition of maximal electroshock-induced seizures after 4 hrs. The data set is classed as functional. The gist of the method: as §1
Data set [11] can be described thus: Behavioral toxicity in po dosed Sprague-Dawley albino rat after […]. The data set is classed as organism-based. Particulars: in vivo.
Data set [12] has as its system Mus musculus. Put plainly: Anticonvulsant activity in ip dosed albino mouse assessed as protection against subcutaneous metrazole-induced seizures. The data set is classed as functional. The gist of the method: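 Subcutaneous Metrazol seizure model in male albino Carworth Farms No. 1 mice, ip dosing. Doses up to 300 mg/kg tested at two time points (0.5 and 4 h).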

Data set [13] in a line: (§4) Behavioral toxicity in po dosed Sprague-Dawley albino rat after 4 hrs. Format: organism-based. Particulars: Sprague-Dawley, in vivo. The gist of the method:
(§5)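 Oral dosing in male albino Sprague-Dawley rats with behavioral toxicity observation at set times after dosing, doses up to 500 mg/kg.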

For data set [14], the species on record is Mus musculus. Nature of the data set: Protective index, ratio of TD50 for albino mouse to anticonvulsant ED50 for albino mouse. The data set is classed as functional.
The test system of data set [15] is Rattus norvegicus. Nature of the data set: Anticonvulsant activity in po dosed Sprague-Dawley albino rat assessed as inhibition of maximal electroshock-induced seizures after 2 hrs. The data set is classed as functional.
The nature of data set [16]: Toxicity in ip dosed albino mouse after […] by rotarod test. The data set is classed as organism-based. Particulars: in vivo.
Data set [17] can be described thus: Toxicity in ip dosed albino mouse after 4 hrs by rotarod test. The data set is classed as organism-based. Particulars: in vivo. The method, boiled down: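 Male albino Carworth Farms No. 1 mice dosed ip; neurological impairment by rotorod test at set times; TD50 (mg/kg) determined for compounds active in MES.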
Data set [18] has as its system Mus musculus. Put plainly: Anticonvulsant activity in ip dosed albino mouse assessed as inhibition of maximal electroshock-induced seizures after 1 hr. The data set is classed as functional. The gist of the method: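 Male albino Carworth Farms No. 1 mice dosed intraperitoneally; screened via the NIH Anticonvulsant Screening Program. Protection scored as blocking of hind limb extension after maximal electroshock. Median effective dose (ED50, mg/kg) obtained in quantitative evaluations of active compounds. Rotorod test gave TD50 for neurological impairment, and PI = TD50/ED50.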

For data set [19], the system named is Mus musculus. Put plainly: Anticonvulsant activity in ip dosed albino mouse assessed as inhibition of maximal electroshock-induced seizures after 4 hrs. Format: functional. The method, boiled down: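 Male albino Carworth Farms No. 1 mice given compound ip; maximal electroshock applied and protection scored as blockade of hind limb extension; identification screening, then ED50 (mg/kg) from quantitative testing for active compounds.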

The subject of data set [20] is Rattus norvegicus. Nature of the data set: Behavioral toxicity in po dosed Sprague-Dawley albino rat after 1 hr. Format: organism-based. Particulars: in vivo, 1 h. The gist of the method: as §5
A short description of data set [21]: Behavioral toxicity in po dosed Sprague-Dawley albino rat after 0.25 to 4 hrs. Format: organism-based. The following applies: in vivo. The gist of the method:
as §5

Data set [22] deals with Rattus norvegicus. Put plainly: Anticonvulsant activity in po dosed Sprague-Dawley albino rat assessed as inhibition of maximal electroshock-induced seizures after 0.25 to 4 hrs. Format: functional. The gist of the method: as §1
In data set [23] the test system is Rattus norvegicus. Put plainly: Anticonvulsant activity in po dosed Sprague-Dawley albino rat assessed as inhibition of maximal electroshock-induced seizures. Format: functional. The method, boiled down:
as §1

Data set [24] deals with Mus musculus. Nature of the data set: Anticonvulsant activity in ip dosed albino mouse assessed as inhibition of maximal electroshock-induced seizures after 2 hrs. The data set is classed as functional.
Data set [25] relates to Mus musculus. Described as §2. Format: organism-based. Particulars: in vivo, 0.5 h.
For data set [26], the system named is Rattus norvegicus. The data set is described as §4. The data set is classed as organism-based. Particulars: in vivo, 4 h. The method, boiled down:
as §5

Each structure is given as a SMILES string. Activity calls are given as the source filed them. The rule behind the calls is not given here.

What is called ED50 is the dose at which the effect has come halfway, by size or by number of responders. Usually TD50 stands for the dose at which the toxic effect under study appears in half of the subjects. Regarding `COC[C@@H](NC(C)=O)C(=O)NCc1ccc(-c2cccc(F)c2)cc1`, the ED50 with Rattus norvegicus [1] was 2.4 mg/kg; in the data set with Mus musculus [4], 10 mg/kg; in the data set on Mus musculus [6], under 30 mg/kg. In data set [2], this molecule returned a TD50 at 0.5 h of 100 mg/kg. Moreover, the “Ratio TD50/ED50” value in the data set filed under Rattus norvegicus [3] is over 250. Moreover, the TD50 with Rattus norvegicus [5] was over 500 mg/kg.
With `CCCC(CCC)C(=O)[O-].[Na+]` [VALPROATE SODIUM], the result in the data set with Mus musculus [7] and in the data set with Mus musculus [9] was inactive. Besides, the median effective dose (ED50) in the data set with Mus musculus [8] is 270 mg/kg.
On to `COC[C@@H](NC(C)=O)C(=O)NCc1ccc(/C=C/c2cccc(F)c2)cc1`, for which the ED50 in the data set on Rattus norvegicus [1] is 30 mg/kg; in the data set with Mus musculus [4], 30 mg/kg; in the data set on Rattus norvegicus [10] it was 30 mg/kg; with Mus musculus [6], under 30 mg/kg. In addition, the TD50 at 0.5 h in data set [2] was 100 mg/kg. Also, the TD50 at […] in data set [11] was over 30 mg/kg.
Consider `NC(=O)C(NCc1ccc(OCc2cccc(F)c2)cc1)c1ccco1.O=C(O)C(=O)O` (racemic), for which the TD50 at 0.5 h in [2] was found to be 100 mg/kg. For the same molecule, the ED50 in the data set on Mus musculus [4] came out at 10 mg/kg; with Mus musculus [12], 100 mg/kg.
Take `CC(=O)NC(C(=O)NCc1ccc(OCc2cccc(F)c2)cc1)c1ccccn1` (racemic): in the data set on Mus musculus [4], the ED50 was 28 mg/kg. For the same molecule, the result in the data set on Mus musculus [7] and in the data set on Mus musculus [9] was inactive. For the same molecule, the TD50 at 4 h in data set [13] is over 30 mg/kg.
For the molecule `COC[C@@H](NC(C)=O)C(=O)NCc1ccc(COc2cccc(F)c2)cc1`, the “Ratio TD50/ED50” value in the data set listed under Rattus norvegicus [3] is over 21; in the data set filed under Mus musculus [14], 1.8. Also, the median effective dose (ED50) in the data set with Rattus norvegicus [15] came out at 19 mg/kg; in the data set on Mus musculus [8], 5.9 mg/kg. The molecule also gave a TD50 at […] in data set [16] of 10 mg/kg.
For the molecule `COC[C@@H](NC(C)=O)C(=O)NCc1ccc(C#Cc2cccc(F)c2)cc1`, the 50% effective dose (ED50) was 1.4 mg/kg with Rattus norvegicus [10], over 30 mg/kg in the data set with Mus musculus [18] and under 100 mg/kg in the data set with Mus musculus [19]. For the same molecule, the values for the TD50 at 4 h in data set [17] and in data set [13] were 100 mg/kg and 63 mg/kg, respectively.
Consider `COC[C@@H](NC(C)=O)C(=O)NCc1ccc(CCc2cccc(F)c2)cc1`, for which the results for the ED50 in the data set on Rattus norvegicus [1] and with Mus musculus [4] were under 30 mg/kg and 10 mg/kg, respectively. In data set [2], this molecule had a TD50 at 0.5 h of 30 mg/kg. The same molecule returned a TD50 in the data set on Rattus norvegicus [20] of over 30 mg/kg.
Consider `CC(=O)N[C@@H](C)C(=O)NCc1ccc(OCc2cccc(F)c2)cc1`, for which the figures for the ED50 in the data set with Mus musculus [4], with Rattus norvegicus [22] and in the data set on Mus musculus [19] were 100 mg/kg, over 30 mg/kg and over 300 mg/kg, respectively. Besides, the TD50 in data set [21] is over 30 mg/kg. Further, the outcome with Mus musculus [7] and in the data set with Mus musculus [9] was inactive.
`O=C1NC(=O)C(c2ccccc2)(c2ccccc2)N1`: the outcome in the data set on Mus musculus [7] and in the data set on Mus musculus [9] was inactive.
Regarding `CCC1(c2ccccc2)C(=O)NC(=O)NC1=O`, the outcome in the data set on Mus musculus [7] and with Mus musculus [9] was inactive.
In the case of `CC(=O)NCC(=O)NCc1ccc(OCc2cccc(F)c2)cc1`, the ED50 in the data set on Rattus norvegicus [1] was 31 mg/kg; in the data set with Rattus norvegicus [23] it was 18 mg/kg; in the data set with Mus musculus [24] it was 30 mg/kg; in the data set on Mus musculus [19], 100 mg/kg. Besides, in the data set listed under Rattus norvegicus [3], the “Ratio TD50/ED50” value is over 16. In the data set with Rattus norvegicus [20], this molecule gave a TD50 of over 500 mg/kg. The same molecule registered a TD50 at 4 h in data set [17] of over 300 mg/kg. In addition, the result in the data set with Mus musculus [7] and with Mus musculus [9] was inactive.
`CC(=O)N[C@H](C)C(=O)NCc1ccc(OCc2cccc(F)c2)cc1`: the figures for the TD50 with Mus musculus [25] and in the data set on Rattus norvegicus [26] were over 300 mg/kg and over 500 mg/kg, respectively. Further, the “Ratio TD50/ED50” value in the data set listed under Rattus norvegicus [3] is over 16. For the same molecule, the ED50 in the data set on Mus musculus [4] was over 30 mg/kg; in the data set with Rattus norvegicus [10], 31 mg/kg; in the data set with Rattus norvegicus [23], 21 mg/kg; in the data set with Mus musculus [19] it was under 100 mg/kg. Further, the outcome in the data set on Mus musculus [7] and in the data set on Mus musculus [9] was inactive.
`COC[C@@H](NC(C)=O)C(=O)NCc1ccc(OCc2ccc(F)cc2)cc1` registered a TD50 at 0.5 h in [2] of 30 mg/kg. Moreover, the 50% effective dose (ED50) in the data set on Mus musculus [4] turned out to be 10 mg/kg.
